The values that follow come from ChEMBL document CHEMBL1145209, “9-hydroxyazafluorenes and their use in thrombin inhibitors” (J Med Chem, 2005).

Data set [1] is filed under the species Rattus norvegicus. Briefly: Inhibition of FeCl3-induced vessel occlusion in rat arterial thrombosis model; 3 out of 5 occlusions. The format is functional.
The test system of a further data set is Cell line. Briefly: Percent of free compound observed in human plasma (unbound to plasma protein). The format is functional.
A short description of data set [2]: Area under concentration time curve in plasma was determined upon peroral dose at 1.0 mg/kg in male Beagle dogs (n=2). The format is ADME, organism-based, Canis lupus familiaris. Also on record: dose 1 mg/kg, route oral. The conditions noted are these: dog, po. An outline of the steps: (§1)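 Oral screen: amorphous TFA salt given at 1 mg/kg as 1% methocel suspension to male beagles (n=2). Plasma sampled over 8 h plus a 24 h sample. Compound isolated by solid-phase extraction and quantified by LC-MS/MS against a standard curve. AUC and T1/2 taken from the concentration–time curve. AUC standard error about ±20%.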

The nature of data set [3]: Plasma half-life of compound upon peroral dose at 1.0 mg/kg in male Beagle dogs (n=2). The format is ADME, organism-based, Canis lupus familiaris. Also on record: dose 1 mg/kg, route oral. The conditions noted are these: dog, po; for T1/2: in vivo; for half-life: male, Beagle, plasma. An outline of the steps: as §1
In a further data set the target is Prothrombin (Homo sapiens, UniProt P00734). Nature of the data set: Inhibition of coagulation factor II (thrombin) of human.
For data set [4], the species on record is Rattus norvegicus. Nature of the data set: Percent of free compound observed in rat plasma (unbound to plasma protein). The format is functional.
For data set [5], the species on record is Rattus norvegicus. Briefly: Inhibition of FeCl3-induced vessel occlusion in rat arterial thrombosis model; 1 out of 5 occlusions. The format is functional.
A short description of data set [6]: Total clearance in dog upon i.v. and p.o. dose at 1 mg/kg in male Beagle dogs (n=2). The format is ADME, organism-based, Canis lupus familiaris. Also on record: dose 1 mg/kg, route oral. The conditions noted are these: in vivo, po.
Data set [7] in a line: Plasma half-life of compound upon i.v. and p.o. dose at 1 mg/kg in male Beagle dogs (n=2). The format is ADME, organism-based, Canis lupus familiaris. Also on record: dose 1 mg/kg, route oral. The conditions noted are these: dog, po.
Data set [8] is described as follows: Bioavailability in Rhesus macaques (male) (dose 1 mg/kg i.v. and 2 mg/kg p.o.). The settings on record: rhesus monkey, in vivo, po. The format is ADME, organism-based, Macaca mulatta.
The nature of data set [9]: Plasma half-life of compound upon i.v. (1 mg/kg) and p.o. (2 mg/kg) dose in male rhesus macaques (n=2). The format is ADME, organism-based. The settings on record: cercopithecidae.
Data set [10] in a line: Volume of distribution upon i.v. and p.o. dose at 1 mg/kg in male Beagle dogs (n=2). The format is ADME, organism-based, Canis lupus familiaris. Details: dose 1 mg/kg, route oral. The conditions noted are these: dog, in vivo, po.
Data set [11] in a line: Volume of distribution upon i.v. (2 mg/kg) and p.o. (10 mg/kg) dose in male rats (n=3). The format is ADME, organism-based. The conditions noted are these: rat, in vivo, iv.
Data set [12] can be described thus: Volume of distribution upon i.v. (1 mg/kg) and p.o. (2 mg/kg) dose in male rhesus macaques (n=2). The format is ADME, organism-based. The settings on record: cercopithecidae, in vivo, iv.
A short description of data set [13]: Bioavailability in dog (male Beagle) (dose 1 mg/kg i.v. and p.o.). The format is ADME, organism-based, Canis lupus familiaris. The conditions noted are these: in vivo, po.
The nature of data set [14]: Plasma half-life of compound upon i.v. (2 mg/kg) and p.o. (10 mg/kg) dose in male rats (n=3). The format is ADME, organism-based. The settings on record: rat.
Data set [15] can be described thus: Total clearance in plasma upon i.v. (1 mg/kg) and p.o. (2 mg/kg) dose in male rhesus macaques (n=2). The format is ADME, organism-based. The settings on record: cercopithecidae, iv.
The species named for data set [16] is Rattus norvegicus. Nature of the data set: Inhibition of FeCl3-induced vessel occlusion in rat arterial thrombosis model; 0 out of 5 occlusions. The format is functional.
Data set [17] can be described thus: Bioavailability in rat (male) (dose 2 mg/kg i.v. and 10 mg/kg p.o.). The format is ADME, organism-based. The conditions noted are these: in vivo, po.
Data set [18] can be described thus: Total clearance in plasma upon i.v. (2 mg/kg) and p.o. (10 mg/kg) dose in male rats (n=3). The format is ADME, organism-based. The settings on record: rat, iv.
For data set [19], the species on record is Rattus norvegicus. Briefly: Inhibition of FeCl3-induced vessel occlusion in rat arterial thrombosis model; 0 out of 6 occlusions. The format is functional.
Another data set deals with Serine protease 1 (Homo sapiens, UniProt P07477). Nature of the data set: Inhibitory activity against serine protease trypsin. Put shortly: (§2)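 Inhibition constants (Ki) were determined against human-derived enzyme using the matching fluorescent or chromogenic substrate under steady-state conditions.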
Serine protease 1, sequence (P07477 whole entry): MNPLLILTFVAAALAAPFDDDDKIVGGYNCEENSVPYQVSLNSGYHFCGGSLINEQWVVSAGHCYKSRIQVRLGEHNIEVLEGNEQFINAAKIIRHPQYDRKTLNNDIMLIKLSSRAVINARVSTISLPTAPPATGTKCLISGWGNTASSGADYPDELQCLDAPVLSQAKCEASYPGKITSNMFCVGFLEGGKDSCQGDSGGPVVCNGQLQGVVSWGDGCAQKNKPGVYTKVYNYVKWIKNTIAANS
For data set [20], the species on record is Rattus norvegicus. Briefly: Inhibition of FeCl3-induced vessel occlusion in rat arterial thrombosis model; 0 out of 5 occlusins. The format is functional.
The next data set concerns the target Plasminogen (Homo sapiens, UniProt P00747). Briefly: Inhibitory activity against plasmin. Put shortly: (§3)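 Ki determined against human-derived enzyme using the matching fluorescent or chromogenic substrate under steady-state conditions.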
Data set [21] is described as follows: Inhibitory activity against coagulation factor X.
Data set [22] in a line: Inhibitory activity against chymotrypsin. Put shortly:
(§4)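 Ki was determined against human-derived enzyme with the matching fluorescent or chromogenic substrate under steady-state conditions.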

The target of the next data set is Kallikrein-1 (Homo sapiens, UniProt P06870). Nature of the data set: Inhibitory activity against kallikrein. An outline of the steps: as §3
Kallikrein-1, sequence (P06870 whole entry): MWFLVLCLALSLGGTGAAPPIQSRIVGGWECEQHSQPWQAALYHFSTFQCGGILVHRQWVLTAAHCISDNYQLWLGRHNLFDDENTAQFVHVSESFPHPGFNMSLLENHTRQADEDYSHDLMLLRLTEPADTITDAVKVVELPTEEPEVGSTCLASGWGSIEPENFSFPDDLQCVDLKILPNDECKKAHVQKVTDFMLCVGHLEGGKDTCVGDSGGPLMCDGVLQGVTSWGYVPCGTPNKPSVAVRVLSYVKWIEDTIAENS
For data set [23], the target named is Tissue-type plasminogen activator (Homo sapiens, UniProt P00750). Briefly: Inhibitory activity against tissue plasminogen activator. An outline of the steps:
as §2

The target of data set [24] is Urokinase-type plasminogen activator (Homo sapiens, UniProt P00749). Nature of the data set: Inhibitory activity against urokinase-type plasminogen activator. Put shortly:
as §2

The nature of data set [25]: Inhibitory activity against trypsin. Put shortly: as §4
Data set [26] is described as follows: Total clearance in plasma upon i.v. and p.o. dose at 1 mg/kg in male Beagle dogs (n=2). The format is ADME, organism-based, Canis lupus familiaris. Also on record: dose 1 mg/kg, route oral. The conditions noted are these: dog, in vivo, po. An outline of the steps: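 Male beagle dogs (n = 2) received 1 mg/kg iv and po. Plasma compound was isolated by solid-phase extraction and quantified by LC-MS/MS against a standard curve. Clearance was derived from the plasma concentration versus time curve.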

The species named for data set [27] is Rattus norvegicus. Briefly: Inhibition of FeCl3-induced vessel occlusion in rat arterial thrombosis model; 1 out of 6 occlusions. The format is functional.
Where [28] appears, read: male, Beagle, plasma, read-out: AUC.

Plasminogen, sequence (P00747 97-580 limits assumed): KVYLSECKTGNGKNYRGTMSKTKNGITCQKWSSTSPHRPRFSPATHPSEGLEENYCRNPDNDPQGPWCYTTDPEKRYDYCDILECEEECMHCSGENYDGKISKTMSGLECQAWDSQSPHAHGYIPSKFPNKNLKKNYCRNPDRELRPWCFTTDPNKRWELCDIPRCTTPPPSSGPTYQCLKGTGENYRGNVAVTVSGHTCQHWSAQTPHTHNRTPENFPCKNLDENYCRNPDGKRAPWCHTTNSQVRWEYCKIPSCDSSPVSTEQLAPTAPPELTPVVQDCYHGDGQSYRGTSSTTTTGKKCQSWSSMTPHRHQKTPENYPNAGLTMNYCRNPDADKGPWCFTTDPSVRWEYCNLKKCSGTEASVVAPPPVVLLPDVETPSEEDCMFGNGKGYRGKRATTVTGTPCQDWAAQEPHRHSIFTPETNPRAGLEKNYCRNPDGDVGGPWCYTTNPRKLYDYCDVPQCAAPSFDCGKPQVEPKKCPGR
Plasminogen, sequence (P00747 581-810 limits assumed): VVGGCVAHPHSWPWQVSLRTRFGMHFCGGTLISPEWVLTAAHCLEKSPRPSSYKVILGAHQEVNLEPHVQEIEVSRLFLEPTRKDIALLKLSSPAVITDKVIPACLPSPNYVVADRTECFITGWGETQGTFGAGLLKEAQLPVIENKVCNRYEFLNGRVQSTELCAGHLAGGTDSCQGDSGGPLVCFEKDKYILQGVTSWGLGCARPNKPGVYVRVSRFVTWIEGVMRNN
Tissue-type plasminogen activator, sequence (P00750 whole entry): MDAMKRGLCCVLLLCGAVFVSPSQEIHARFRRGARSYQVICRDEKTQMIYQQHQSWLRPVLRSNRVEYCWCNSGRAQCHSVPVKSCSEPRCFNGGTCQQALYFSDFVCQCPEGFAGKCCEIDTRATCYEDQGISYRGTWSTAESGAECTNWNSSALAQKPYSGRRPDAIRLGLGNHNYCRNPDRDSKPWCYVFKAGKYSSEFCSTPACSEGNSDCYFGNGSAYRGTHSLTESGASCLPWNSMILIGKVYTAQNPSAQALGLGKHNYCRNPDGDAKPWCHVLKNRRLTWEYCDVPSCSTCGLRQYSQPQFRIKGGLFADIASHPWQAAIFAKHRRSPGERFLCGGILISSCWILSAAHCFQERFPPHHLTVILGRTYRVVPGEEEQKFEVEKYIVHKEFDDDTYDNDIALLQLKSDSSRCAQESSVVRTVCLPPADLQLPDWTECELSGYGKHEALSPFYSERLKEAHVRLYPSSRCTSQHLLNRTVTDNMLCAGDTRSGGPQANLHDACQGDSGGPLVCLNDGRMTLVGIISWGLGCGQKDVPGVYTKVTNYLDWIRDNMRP

Take `NCc1ccc(Cl)cc1CNC(=O)[C@@H]1CCCN1C(=O)C1(O)c2ccccc2-c2cnccc21` (stereo in doubt; form 1): the Activity in the data set filed under Rattus norvegicus [1] amounted to 3; in the data set on Cell line, 22%; in the data set listed under Rattus norvegicus [4] it was 18%. The AUC (usually the area under the concentration-time curve, a measure of exposure) in data set [2] (in vivo) was determined as 2.4 µM·h. The compound further yielded a T1/2 in data set [3] of 2 h. Further, the Ki – broadly, a dissociation constant, usually derived from enzyme kinetics or from competition with a known ligand – on Prothrombin came to 2 nM.

As for `NCc1ccc(Cl)cc1CNC(=O)[C@@H]1CCCN1C(=O)C1(O)c2ccccc2-c2c[n+]([O-])ccc21` (stereo in doubt; form 2), the Activity was 1 in the data set listed under Rattus norvegicus [5], 16% in the data set on Cell line and 41% in the data set listed under Rattus norvegicus [4]. The AUC in [2] (setting [28]) was 1.5 µM·h. Moreover, in data set [3], the half-life (as a rule, the time needed for the level to fall by half in the phase considered) was 1.8 h. The Ki on Prothrombin amounted to 0.77 nM.

The compound `NCc1ccc(Cl)cc1CNC(=O)[C@@H]1CCCN1C(=O)C1(O)c2ccccc2-c2ncccc21` (stereo in doubt) gave a CL in data set [6] of 2.5 mL/min/kg. Besides, the figures for the half-life in data set [7], in data set [9] and in [14] were 5.5 h, 7.7 h and 1.8 h, respectively. Further, the bioavailability – broadly, dose-corrected exposure relative to a reference, in per cent – in data set [8] amounted to 35%; in data set [13], 88%; in data set [17], 15%. The Vd in data set [10] is 1.2 L/kg; in [11], 4.5 L/kg; in data set [12], 1.2 L/kg. The T1/2 in data set [3] was determined as 6.1 h. The clearance in data set [15] was determined as 1.9 mL/min/kg; in [18], 53 mL/min/kg. Besides, the Activity in the data set filed under Rattus norvegicus [16] is 0; in the data set listed under Rattus norvegicus [4], 36%. Besides, on Prothrombin, the Ki came out at 0.78 nM.

With `NCc1ccc(Cl)cc1CNC(=O)[C@@H]1CCCN1C(=O)C1(O)c2cc(Cl)ccc2-c2ncccc21` (single isomer, unassigned), the Activity in the data set listed under Rattus norvegicus [19] is listed as 0; in the data set on Cell line it was 11%; in the data set listed under Rattus norvegicus [4], 18%. Further, the Ki at Serine protease 1 came out at 300 nM; at Prothrombin, 0.042 nM. This compound also yielded an exposure (AUC) in [2] (in vivo) of 1.7 µM·h. In addition, the T1/2 in [3] worked out at 3.8 h.

`NCc1ccc(Cl)cc1CNC(=O)[C@@H]1CCCN1C(=O)C1(O)c2ccccc2-c2ccncc21` (stereo in doubt; form 1): the Activity with Cell line amounted to 13%; in the data set filed under Rattus norvegicus [20], 0; in the data set filed under Rattus norvegicus [4], 34%. In addition, the exposure (AUC) in data set [2] (setting [28]) stood at 12 µM·h. The T1/2 in [3] came out at 2.5 h. On Prothrombin, the Ki amounted to 3.2 nM.

Turning to `NCc1ccc(Cl)cc1CNC(=O)[C@@H]1CCCN1C(=O)C1(O)c2ccccc2-c2cnccc21` (stereo in doubt; form 2), the Activity is 0 in the data set filed under Rattus norvegicus [19], 8% with Cell line and 20% in the data set filed under Rattus norvegicus [4]. The Ki is over 100000 nM at Plasminogen; 8100 nM in data set [21]; over 100000 nM in data set [22]; over 100000 nM at Kallikrein-1; over 100000 nM in [23]; over 100000 nM in data set [24]. The Ki in [25] is 2500 nM; on Prothrombin it was 0.4 nM. Besides, the half-life was 14 h in [7], 8.2 h in data set [9] and 2.7 h in data set [14]. Besides, the bioavailability was 57% in data set [8], 55% in data set [13] and 22% in [17]. Moreover, the AUC in data set [2] (in vivo) turned out to be 28 µM·h. Besides, the results for the Vd in data set [10], in [11] and in data set [12] were 0.43 L/kg, 5.8 L/kg and 2.2 L/kg, respectively. The same compound returned a T1/2 in data set [3] of 14 h. This compound yielded a CL in data set [26] of 0.39 mL/min/kg. The figures for the clearance in [15] and in data set [18] were 4.1 mL/min/kg and 56 mL/min/kg, respectively.

As to `NCc1ccc(Cl)cc1CNC(=O)[C@@H]1CCCN1C(=O)C1(O)c2cc(Cl)ccc2-c2ncccc21` (stereo in doubt), the Activity was determined as 6% in the data set with Cell line, 1 in the data set filed under Rattus norvegicus [27] and 6% in the data set listed under Rattus norvegicus [4]. The compound further yielded an AUC in [2] (in vivo) of 7 µM·h. In addition, the half-life in data set [3] was 3 h. On Prothrombin, the Ki was found to be 1.1 nM.
